High-throughput results from PubChem BioAssay.
The list is not random: actives were taken first. Their share in the collection is about 2.9%.
ABHD4 inh – ABHD4 inhibitors, primary screen, biochemical, fluorescence polarization, mouse; purified mABHD4, FP-Rh probe fluorescence polarization; inhibition, % at 8.92 µM; hit rate 0.54% among 370,000; AID 720543, 2013;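 active = inhibition exceeding the mean over every tested compound plus 3 SD, cut at about 30% in these data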;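 note: 0% = plate median of compound wells and 100% = S159A mutant with DMSO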
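system = mouse ABHD4 enzyme, wild type | medium = HEPES pH 7.0, NaCl, Pluronic buffer | also added = FP-Rh probe | incubation = Enzyme–compound pre-incubation 45 min, then probe 60 min, both 25 °C | technique = fluorescence polarization, excitation 525 nm, emission 598 nm, BODIPY TMR filters | controls = S159A mutant high control, sample median low control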
PAD4 inh – human PAD4 inhibitors, primary screen, biochemical, fluorescence polarization, 1536-well format; Protein-arginine deiminase type-4 (Homo sapiens), Q9UM07; recombinant PAD4, RCA probe fluorescence polarization; inhibition, % at 6.36 µM; hit rate 0.41% among 330,000; AID 485272, 2010;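 active = percent inhibition above a cutoff equal to the mean of all tested compounds plus 3 SD, cut at about 15% in these data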;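 note: 0% = PAD4 with RCA probe and DMSO and 100% = probe without PAD4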
TCR CD3 inh – inhibitors of human TCR-CD3 interaction, primary screen, biochemical, fluorescence, TAMRA-labeled TCR probe. T-cell receptor (TCR). inhibition, % at 9.4 µM. hit rate 0.37% among 360,000. AID 651800, 2012; in the data active = inhibition above about 19%;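 note: recombinant mutant TCR 2C K166C tagged with TAMRA read by polarization; 0% = receptor in buffer alone and 100% = receptor with positive control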
SIAE inh – human SIAE inhibitors, primary screen, biochemical, fluorescence polarization, FP-Rh probe, 1536-well HTS; SIAE FP-Rh probe binding; AID 1053197, 2014; hit rate 0.69% among 370,000; inhibition, % at 9.66 µM; Sialate O-acetylesterase (Homo sapiens), Q9HAT2;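 active = inhibition above a cutoff: mean of compounds within the control limits plus 3 SD of those, cut at about 17% in these data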;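 note: 0% = plate median of compound wells and 100% = probe without SIAE protein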
PRMT1 inh – PRMT1 methyltransferase inhibitors, primary screen, biochemical, fluorescence polarization. recombinant PRMT1, activity-based probe fluorescence polarization. inhibition, % at 2.79 µM. hit rate 1.3% among 370,000. AID 652257, 2013;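 active = inhibition above about 21% made by adding two undisclosed values, limit read from the data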
Target sequence (Q99873 whole entry, looked up): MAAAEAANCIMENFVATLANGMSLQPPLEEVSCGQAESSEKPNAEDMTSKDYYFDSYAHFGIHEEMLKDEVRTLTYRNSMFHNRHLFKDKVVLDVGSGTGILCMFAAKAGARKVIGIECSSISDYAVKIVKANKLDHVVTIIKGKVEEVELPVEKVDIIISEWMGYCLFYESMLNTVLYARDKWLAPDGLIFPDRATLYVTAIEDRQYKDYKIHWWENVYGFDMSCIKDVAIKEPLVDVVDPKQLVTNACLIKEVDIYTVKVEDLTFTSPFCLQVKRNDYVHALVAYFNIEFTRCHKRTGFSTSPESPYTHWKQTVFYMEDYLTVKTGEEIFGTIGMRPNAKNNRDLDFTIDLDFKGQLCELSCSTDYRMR
HTRA1 inhibitor – HTRA1 serine protease inhibitors, primary screen, biochemical, fluorescence polarization, HTS; Q92743; hit rate 0.5% among 340,000; inhibition, % at 5.96 µM; recombinant HTRA1, FP-rhodamine activity-based probe; in the data active = inhibition above about 36%;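 note: 0% = enzyme with DMSO and 100% = wells lacking enzyme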
PRMT1 inh conf – PRMT1 methyltransferase inhibitors, confirmation, biochemical, fluorescence polarization, triplicate; shares compounds with PRMT1 inh; recombinant His-PRMT1, activity-based probe fluorescence polarization; inhibition, % at 2.79 µM; hit rate 42% among 3,300; AID 687036, 2013;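 active = mean inhibition across replicates above the hit cutoff derived for the earlier primary screen, cut at about 22% in these data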
* marks the source's active call; other numbers are inactive results; · = no result given.

SMILES	ABHD4 inh	PAD4 inh	TCR CD3 inh	SIAE inh	PRMT1 inh	HTRA1 inhibitor	PRMT1 inh conf
CC(=O)c1ccc(NC(=O)C(C)OC(=O)/C=C/c2ccco2)cc1 (centres undefined)	-4	0	3	-2	31*	-5	1
CCN(CC)C(=O)CC[C@@H]1CC[C@]2(CCCN(Cc3cccc4ccccc34)C2)O1	-3	·	·	3	-3	·	·
OCCN1CCCC12CCC(c1ccccc1)CC2 (centres undefined)	0	·	·	-5	1	·	·
CCOc1ccc(N2C(=O)CC(NCc3ccc(F)cc3)C2=O)cc1 (centres undefined)	-2	5	-7	-2	55*	5	2
O=C1NC(=O)/C(=C\c2ccc(Br)o2)S1	2	2	1	0	43*	-4	1
CCc1c(O)nc(SCC(=O)Nc2ccccc2)n(-c2ccccc2C)c1=O	-4	·	-1	-4	36*	-1	20
CN(CCOC(=O)c1cc2ccccc2o1)C1CN(Cc2cn(Cc3cccc(F)c3)nn2)S(=O)(=O)C1 (centres undefined)	-2	·	·	5	3	·	·
N#C/C(=C\c1ccc(O)c(Br)c1)C(=O)NCc1ccccc1	3	-1	4	-8	1	6	·
Cc1ccc(C)c(-n2c3nc(=O)[nH]c(=O)c-3cc3cc([N+](=O)[O-])ccc32)c1	18	3	-7	10	26*	29	6
COCCCN1C(=O)[C@H](CC(=O)N2CCCCC2)[C@]2(C(=O)OC)CCCCC=C12	6	·	·	6	1	·	·
O=C(OC12CCCN(C1)/C(=C/c1cccc(Cl)c1)C2)c1ccccc1 (centres undefined)	3	·	·	0	-2	·	·
COc1ccccc1NC(=O)CSc1sc2c(O)cc(=O)[nH]c2c1C#N	-10	-8	13	-27	27*	-26	16
O=C(O)c1ccccc1SC1CC(=O)N(c2cccc3ccccc23)C1=O (centres undefined)	-2	·	7	-8	84*	-2	51*
O=C(NC(NC(=O)c1ccccc1)c1cccc([N+](=O)[O-])c1)c1ccccc1	-1	2	-8	-2	1	1	·
CCC(C)Sc1ccc(-c2nc3ccc(C)cn3c2NCc2ccccc2)cc1OC (centres undefined)	·	2	·	·	·	12	·
Cc1ccc(S(=O)(=O)Nc2cccc(C(=O)NCC(C)(C)N3CCOCC3)c2)cc1F	3	0	-3	1	3	-4	·
O=c1sc2ccccc2c(=O)n1Cc1ccccc1F	-5	7	-1	4	11	-17	·
CC(C)c1ccc(/C=N/n2c(-c3ccccc3)n[nH]c2=S)cc1	-10	-1	-14	4	51*	-12	21*
CCc1c(C(C)S(=O)(=O)c2ccc(C)cc2)[nH]c(=O)n1-c1ccc(C)cc1 (centres undefined)	10	-5	1	-2	34*	-1	14
Cc1ccc(Cl)cc1N1C(=O)CC(Sc2ncccn2)C1=O (centres undefined)	-8	-1	-8	9	32*	6	0
CCOC(=O)C1=C(N)n2c(s/c(=C\c3ccco3)c2=O)=C(C(=O)OC(C)C)C1c1ccco1 (centres undefined)	15	-6	-11	-3	43*	7	6
Cc1ccc(CNC(=O)c2coc(=O)c3ccccc23)o1	0	-11	-2	0	32*	5	10
COc1ccc(S[C@]2(C(=O)NCC(C)C)CC(=O)N[C@@H]2c2ccc(OC)cc2)cc1	2	·	·	0	3	·	·
